Data: ChEMBL document CHEMBL1154198, “Chemical genetics of Plasmodium falciparum” (Nature, 2010)

How the values were obtained:
Toxoplasma gondii = assay: ST_JUDE: Growth inhibition of to Toxoplasma gondii, in human U-2OS cells, as measured by luciferase.; type: functional, organism-based; settings: RH, U2OS
Method in brief: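 T. gondii parasites engineered to express luciferase; drug sensitivity read by luminescence.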

Leishmania major = assay: ST_JUDE: Cytotoxicity using Alamar Blue to measure viability of Leishmania major; type: functional, organism-based
Method in brief: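 L. major promastigotes; drug susceptibility read with Alamar Blue.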

Plasmodium falciparum [1] = assay: ST_JUDE: Cytotoxicity against Plasmodium falciparum 3D7; type: functional, organism-based
Method in brief: (§1)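 Asexual P. falciparum grown in human erythrocytes, exposed to compounds for 72 h, and growth read as the DNA quantity in treated versus control cultures. Dose-response run at 12 concentrations from 10 μM to 5 nM.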

[2] = ST_JUDE: Cytotoxicity using luciferase to measure ATP as an indicator of the viability of human epithelial hepatocellular carcinoma cells (HepG2); type: toxicity, cell-based
Plasmodium falciparum [3] = assay: ST_JUDE: Cytotoxicity against Plasmodium falciparum K1; type: functional, organism-based; method in brief: as §1
Plasmodium falciparum [4] = assay: ST_JUDE: Cytotoxicity against Plasmodium falciparum W2; type: functional, organism-based
Plasmodium falciparum [5] = assay: ST_JUDE: Cytotoxicity against Plasmodium falciparum SB-A6; type: functional, organism-based
Plasmodium falciparum [6] = assay: ST_JUDE: Cytotoxicity against Plasmodium falciparum V1/S; type: functional, organism-based
Trypanosoma brucei = assay: ST_JUDE: Cytotoxicity using luciferase to measure ATP as an indicator of the viability of Trypanosoma brucei; type: functional, organism-based
Plasmodium falciparum [7] = assay: ST_JUDE: Cytotoxicity against Plasmodium falciparum D10 transfected with yeast DHOD; type: functional, organism-based
Plasmodium falciparum [8] = assay: ST_JUDE: Cytotoxicity against Plasmodium falciparum Dd2; type: functional, organism-based
[9] = ST_JUDE: Cytotoxicity using luciferase to measure ATP as an indicator of the viability of human foreskin fibroblast cells (BJ); type: toxicity, cell-based
Plasmodium falciparum [10] = assay: ST_JUDE: Plasmodium falciparum K1 EC50 (uM) as measured by SYBR green dye; type: functional, organism-based
[11] = ST_JUDE: Cytotoxicity using luciferase to measure ATP as an indicator of the viability of human Burkitt''s lymphoma lymphoblast cells (Raji); type: toxicity, cell-based
Plasmodium falciparum [12] = assay: ST_JUDE: Plasmodium falciparum 3D7 EC50 (uM) as measured by SYBR green dye; type: functional, organism-based
[13] = ST_JUDE: Cytotoxicity using luciferase to measure ATP as an indicator of the viability of human epithelial embryonic kidney cells (HEK293); type: toxicity, cell-based

For `CCc1ccc(Nc2cc(C)c3ccc(O)cc3n2)cc1`, the EC50 (Toxoplasma gondii) was over 23900 nM, the EC50 (Leishmania major) was over 18700 nM and the EC50 (Plasmodium falciparum [1]) was 636 nM. The EC50 [2] was 23500 nM, the EC50 (Plasmodium falciparum [3]) was 188 nM and the EC50 (Plasmodium falciparum [4]) was 714 nM. The EC50 (Plasmodium falciparum [5]) was 831 nM, the EC50 (Plasmodium falciparum [6]) was 182 nM and the EC50 (Trypanosoma brucei) was over 41800 nM. The EC50 (Plasmodium falciparum [7]) was 594 nM, the EC50 (Plasmodium falciparum [8]) was 784 nM and the EC50 [9] was over 43600 nM. It also gave an EC50 (Plasmodium falciparum [10]) of 127 nM, an EC50 [11] of 30800 nM and an EC50 (Plasmodium falciparum [12]) of 732 nM. It also gave an EC50 [13] of over 43600 nM.
For `CCCCCCCCCC[n+]1ccccc1`, the EC50 (Toxoplasma gondii) was over 26800 nM, the EC50 (Leishmania major) was over 20900 nM and the EC50 (Plasmodium falciparum [1]) was 2290 nM. It also gave an EC50 [2] of over 48900 nM, an EC50 (Plasmodium falciparum [3]) of 3600 nM and an EC50 (Plasmodium falciparum [4]) of 899 nM. For the same compound, the EC50 (Plasmodium falciparum [5]) was 2880 nM, the EC50 (Plasmodium falciparum [6]) was 9360 nM and the EC50 (Trypanosoma brucei) was over 46900 nM. It also gave an EC50 (Plasmodium falciparum [7]) of 3930 nM, an EC50 (Plasmodium falciparum [8]) of 1150 nM and an EC50 [9] of over 48900 nM. It also gave an EC50 (Plasmodium falciparum [10]) of 1530 nM, an EC50 [11] of 9310 nM and an EC50 (Plasmodium falciparum [12]) of 1310 nM. For the same compound, the EC50 [13] was over 48900 nM.
With `Oc1ccc(Br)cc1CN1CCN(C2CC3CCC2C3)CC1` (stereo not given) the EC50 (Toxoplasma gondii) was over 20900 nM, the EC50 (Leishmania major) was over 16400 nM and the EC50 (Plasmodium falciparum [1]) was 501 nM. The EC50 [2] was over 38200 nM, the EC50 (Plasmodium falciparum [3]) was 131 nM and the EC50 (Plasmodium falciparum [4]) was 519 nM. For the same compound, the EC50 (Plasmodium falciparum [5]) was 953 nM, the EC50 (Plasmodium falciparum [6]) was 290 nM and the EC50 (Trypanosoma brucei) was over 36600 nM. It also gave an EC50 (Plasmodium falciparum [7]) of 864 nM, an EC50 (Plasmodium falciparum [8]) of 285 nM and an EC50 [9] of over 38200 nM. It also gave an EC50 (Plasmodium falciparum [10]) of 181 nM, an EC50 [11] of over 38200 nM and an EC50 (Plasmodium falciparum [12]) of 289 nM. It also gave an EC50 [13] of over 38200 nM.
`COc1ccc(Nc2cc(C)nc(Nc3ccc(NS(=O)(=O)c4ccc(OC)cc4)cc3)n2)cc1` gave an EC50 (Toxoplasma gondii) of over 27600 nM, an EC50 (Leishmania major) of 175 nM and an EC50 (Plasmodium falciparum [1]) of 1030 nM. For the same compound, the EC50 [2] was 17400 nM, the EC50 (Plasmodium falciparum [3]) was over 12900 nM and the EC50 (Plasmodium falciparum [4]) was over 12900 nM. It also gave an EC50 (Plasmodium falciparum [5]) of 546 nM, an EC50 (Plasmodium falciparum [6]) of over 12900 nM and an EC50 (Trypanosoma brucei) of 5790 nM. The EC50 (Plasmodium falciparum [7]) was 1690 nM, the EC50 (Plasmodium falciparum [8]) was 1230 nM and the EC50 [9] was over 50300 nM. It also gave an EC50 (Plasmodium falciparum [10]) of over 15000 nM, an EC50 [11] of 14300 nM and an EC50 (Plasmodium falciparum [12]) of 743 nM. The EC50 [13] was 30600 nM.
With `Cc1ccc2c(c1)N(CCO)/C(=C/c1sc3ccccc3[n+]1C)S2` the EC50 (Toxoplasma gondii) was over 9160 nM, the EC50 (Leishmania major) was over 7160 nM and the EC50 (Plasmodium falciparum [1]) was 250 nM. For the same compound, the EC50 [2] was over 16700 nM, the EC50 (Plasmodium falciparum [3]) was 330 nM and the EC50 (Plasmodium falciparum [4]) was 240 nM. It also gave an EC50 (Plasmodium falciparum [5]) of 468 nM, an EC50 (Plasmodium falciparum [6]) of 394 nM and an EC50 (Trypanosoma brucei) of 5200 nM. It also gave an EC50 (Plasmodium falciparum [7]) of 341 nM, an EC50 (Plasmodium falciparum [8]) of 197 nM and an EC50 [9] of over 16700 nM. It also gave an EC50 (Plasmodium falciparum [10]) of 162 nM, an EC50 [11] of 1780 nM and an EC50 (Plasmodium falciparum [12]) of 423 nM. For the same compound, the EC50 [13] was over 16700 nM.
`CCOc1ccc(/C=C2\Oc3c(ccc(O)c3CN3CCCCC3)C2=O)cc1` gave an EC50 (Toxoplasma gondii) of over 25800 nM, an EC50 (Leishmania major) of over 20200 nM and an EC50 (Plasmodium falciparum [1]) of 1770 nM. The EC50 [2] was over 47100 nM, the EC50 (Plasmodium falciparum [3]) was 500 nM and the EC50 (Plasmodium falciparum [4]) was 1150 nM. The EC50 (Plasmodium falciparum [5]) was 3390 nM, the EC50 (Plasmodium falciparum [6]) was 1180 nM and the EC50 (Trypanosoma brucei) was over 45200 nM. For the same compound, the EC50 (Plasmodium falciparum [7]) was 1850 nM, the EC50 (Plasmodium falciparum [8]) was 2140 nM and the EC50 [9] was over 47100 nM. It also gave an EC50 (Plasmodium falciparum [10]) of 467 nM, an EC50 [11] of over 47100 nM and an EC50 (Plasmodium falciparum [12]) of 1290 nM. For the same compound, the EC50 [13] was over 47100 nM.
In the case of `CC(C)(C)c1cc(C2C(C#N)=C(N)OC3=C2C(=O)CCC3)cc(C(C)(C)C)c1O` (stereo not given), the EC50 (Toxoplasma gondii) is reported as 1340 nM, the EC50 (Leishmania major) is reported as over 15500 nM and the EC50 (Plasmodium falciparum [1]) is reported as 1850 nM. The EC50 [2] was 3030 nM, the EC50 (Plasmodium falciparum [3]) was 1860 nM and the EC50 (Plasmodium falciparum [4]) was 3440 nM. For the same compound, the EC50 (Plasmodium falciparum [5]) was 2530 nM, the EC50 (Plasmodium falciparum [6]) was 1520 nM and the EC50 (Trypanosoma brucei) was 5460 nM. It also gave an EC50 (Plasmodium falciparum [7]) of 2390 nM, an EC50 (Plasmodium falciparum [8]) of 2530 nM and an EC50 [9] of over 36200 nM. The EC50 (Plasmodium falciparum [10]) was 427 nM, the EC50 [11] was 3040 nM and the EC50 (Plasmodium falciparum [12]) was 1350 nM. It also gave an EC50 [13] of over 36200 nM.
In the case of `CC(C)CN1C(=O)c2ccccc2C(C(=O)Nc2ccc(F)cc2F)C1c1cccs1` (stereo not given), the EC50 (Toxoplasma gondii) is reported as over 23700 nM, the EC50 (Leishmania major) is reported as over 18500 nM and the EC50 (Plasmodium falciparum [1]) is reported as 647 nM. For the same compound, the EC50 [2] was over 43300 nM, the EC50 (Plasmodium falciparum [3]) was over 11100 nM and the EC50 (Plasmodium falciparum [4]) was 738 nM. It also gave an EC50 (Plasmodium falciparum [5]) of 970 nM, an EC50 (Plasmodium falciparum [6]) of 942 nM and an EC50 (Trypanosoma brucei) of 8860 nM. The EC50 (Plasmodium falciparum [7]) was 687 nM, the EC50 (Plasmodium falciparum [8]) was 808 nM and the EC50 [9] was over 43300 nM. For the same compound, the EC50 (Plasmodium falciparum [10]) was 399 nM, the EC50 [11] was over 43300 nM and the EC50 (Plasmodium falciparum [12]) was 326 nM. It also gave an EC50 [13] of over 43300 nM.
`CCOc1ccc(Nc2cc(C)c3ccc(O)cc3n2)cc1` gave an EC50 (Toxoplasma gondii) of over 28300 nM, an EC50 (Leishmania major) of over 22100 nM and an EC50 (Plasmodium falciparum [1]) of 714 nM. The EC50 [2] was 30400 nM, the EC50 (Plasmodium falciparum [3]) was 158 nM and the EC50 (Plasmodium falciparum [4]) was 233 nM. It also gave an EC50 (Plasmodium falciparum [5]) of 460 nM, an EC50 (Plasmodium falciparum [6]) of 195 nM and an EC50 (Trypanosoma brucei) of 21700 nM. For the same compound, the EC50 (Plasmodium falciparum [7]) was 504 nM, the EC50 (Plasmodium falciparum [8]) was 629 nM and the EC50 [9] was over 51700 nM. The EC50 (Plasmodium falciparum [10]) was 153 nM, the EC50 [11] was 34400 nM and the EC50 (Plasmodium falciparum [12]) was 483 nM. For the same compound, the EC50 [13] was over 51700 nM.
With `CC(C)c1ccc(NC(=O)/C=C/c2ccccc2Cl)cc1` the EC50 (Toxoplasma gondii) was over 22300 nM, the EC50 (Leishmania major) was over 17400 nM and the EC50 (Plasmodium falciparum [1]) was over 10500 nM. For the same compound, the EC50 [2] was over 40700 nM, the EC50 (Plasmodium falciparum [3]) was over 10500 nM and the EC50 (Plasmodium falciparum [4]) was 416 nM. For the same compound, the EC50 (Plasmodium falciparum [5]) was over 10500 nM, the EC50 (Plasmodium falciparum [6]) was over 10500 nM and the EC50 (Trypanosoma brucei) was 23100 nM. It also gave an EC50 (Plasmodium falciparum [7]) of over 10500 nM, an EC50 (Plasmodium falciparum [8]) of 1610 nM and an EC50 [9] of over 40700 nM. For the same compound, the EC50 (Plasmodium falciparum [10]) was 942 nM, the EC50 [11] was over 40700 nM and the EC50 (Plasmodium falciparum [12]) was 1100 nM. For the same compound, the EC50 [13] was over 40700 nM.
